ChEMBL document CHEMBL4480436, “Lead optimization of selective tubulin inhibitors as anti-trypanosomal agents” (Bioorg Med Chem, 2019)

Columns and labels:
[1] = 1-Octanol/DDH2O partition coefficient, log P of the compound incubated for 48 hrs under stirring condition measured by UV-Vis spectrophotometric method; assay type: physicochemical; details: for logP: octanol/water, 48 h
Summary of the method: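 Slow-stir shake method (OECD-based, modified): compound dissolved in water-saturated 1-octanol, centrifuged 5000 rpm 5 min, supernatant mixed with equal volume octanol-saturated water, stirred at room temperature 48 h. Phases separated by centrifugation; octanol-phase UV absorbance read before and after. Log P = log[Ax/(A0−Ax)]. Repeated three times, Mean ± SD.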

[2] = test system: Trypanosoma brucei brucei; assay: Antiparasitic activity against Trypanosoma brucei brucei Lister 427 assessed as reduction in parasite viability after 48 hrs by MTS assay; assay type: functional, organism-based; details: Lister 427, 48 h
Summary of the method: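 Bloodstream-form Lister 427 grown in HMI-9 with 10% FBS, 37 °C, 7.5% CO2. 5000 cells/well exposed to graded concentrations with 0.1% DMSO for 48 h at 37 °C. MTS/PMS reagent then added, 3 h at 37 °C, formazan read at 490 nm. Quadruplicate data normalized and fitted to dose–response curves for IC50 (Mean ± S.D.).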

HEK293 = assay: Cytotoxicity against HEK293 cells after 48 hrs by MTT assay; assay type: cell-based; details: Homo sapiens, HEK293, 48 h
Summary of the method: (§1)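 Cells kept in RPMI1640 with 10% heat-inactivated FBS, 2 mM L-glutamine, 1 mM pyruvate, pen-strep, 37 °C, 5% CO2. 3000 cells/well seeded 24 h, then exposed to graded concentrations (DMSO ≤0.1% final) for 48 h. Then 0.5 mg/mL MTT 3 h at 37 °C, DMSO solubilization, absorbance 570 nm. Quadruplicate data fitted to dose–response curves for IC50.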

[3] = Selectivity index, ratio of IC50 for HEK293 cells to IC50 for Trypanosoma brucei brucei Lister 427; assay type: toxicity; details: human, read-out: Ratio IC50
Summary of the method: (§2)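 Ratio of mammalian MTT IC50 (48 h) to T. brucei MTS IC50 (48 h), both from quadruplicate dose–response fits.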

RAW264.7 = assay: Cytotoxicity against mouse RAW264.7 cells after 48 hrs by MTT assay; assay type: cell-based; details: RAW264.7, 48 h; summary of the method: as §1
[4] = Selectivity index, ratio of IC50 for mouse RAW264.7 cells to IC50 for Trypanosoma brucei brucei Lister 427; assay type: toxicity; details: read-out: Ratio IC50; summary of the method: as §2
[5] = test system: Trypanosoma brucei brucei; assay: Inhibition of tubulin polymerization in Trypanosoma brucei brucei Lister 427 assessed as increase in non-polymerized tubulin after 12 hrs by Western blot analysis
Summary of the method: (§3)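 Trypanosomes treated with different doses (0.5% DMSO) for 12 h, washed in TDB pH 7.4 and lysed in Pipes pH 6.8/EGTA/MgCl2/0.15% Triton X-100/glycerol buffer, 4 °C, 5 min. Lysate spun 15,000 g 30 min at 4 °C: supernatant taken as non-polymerized tubulin, RIPA-resuspended pellet as polymerized. Equal cell equivalents (1.83 × 10^7) run on 10% SDS-PAGE for western blot.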

[6] = test system: Trypanosoma brucei brucei; assay: Inhibition of tubulin polymerization in Trypanosoma brucei brucei Lister 427 assessed as decrease in polymerized tubulin after 12 hrs by Western blot analysis; summary of the method: as §3

SMILES | logP at 48 h ([1]; 1-octanol/DDH2O) | IC50 [2] | inhibition [5] | inhibition [6] | logP [1] | IC50 (HEK293) | selectivity ratio [3] | IC50 (RAW264.7) | selectivity ratio [4]
CN(c1ccc(NC(=O)c2ccc(C#N)cc2)cc1OCc1ccc(C(F)(F)F)cc1)S(=O)(=O)Cc1ccccc1 | 2.9 | – | – | – | – | – | – | – | –
CS(=O)(=O)Nc1ccc(NC(=O)c2ccc(Cl)cc2)cc1Cl | – | > 62.5 µM | – | – | – | 167 µM | < 3 | 79.9 µM | < 2
CCS(=O)(=O)Nc1ccc(NC(=O)c2ccc(C#N)cc2)cc1F | – | > 62.5 µM | – | – | – | 26.4 µM | < 1 | 107 µM | < 2
O=C(Nc1ccc(NS(=O)(=O)C(F)(F)F)c(Cl)c1)c1ccc(Cl)cc1 | – | > 62.5 µM | – | – | – | 191 µM | < 4 | 47.1 µM | < 1
COc1cc(NC(=O)c2ccc(Cl)cc2)ccc1NS(=O)(=O)C(F)(F)F | – | 45.6 µM | – | – | – | > 250 µM | > 5 | 108 µM | 2
CS(=O)(=O)Nc1ccc(NC(=O)c2ccc(Cl)c([N+](=O)[O-])c2)cc1F | – | > 62.5 µM | – | – | – | 23.1 µM | < 1 | 102 µM | < 2
O=C(Nc1ccc(NS(=O)(=O)C(F)(F)F)c(Cl)c1)c1cccc(C(F)(F)F)c1 | – | > 62.5 µM | – | – | – | 210 µM | < 4 | 55.8 µM | < 1
O=C(Nc1ccc(NS(=O)(=O)C(F)(F)F)c(F)c1)c1cccc(C(F)(F)F)c1 | – | 47.4 µM | – | – | – | 152 µM | 3 | 34.4 µM | 1
CCS(=O)(=O)Nc1ccc(NC(=O)c2cccc(C(F)(F)F)c2)cc1C | – | 35.3 µM | – | – | – | 210 µM | 6 | 114 µM | 3
CCS(=O)(=O)Nc1ccc(NC(=O)c2ccc(C#N)cc2)cc1Cl | – | 38 µM | – | – | – | > 250 µM | > 7 | 226 µM | 6
CCS(=O)(=O)Nc1ccc(NC(=O)c2ccc(Cl)cc2)cc1C | – | > 62.5 µM | – | – | – | 125 µM | < 3 | 68.7 µM | < 2
CCS(=O)(=O)Nc1ccc(NC(=O)c2ccc(Cl)c([N+](=O)[O-])c2)cc1OC | – | > 62.5 µM | – | – | – | 63.6 µM | < 2 | 5.66 µM | < 1

More lines, main results first:

logP at 48 h ([1]; 1-octanol/DDH2O) | IC50 [2] | inhibition [5] | inhibition [6] | logP [1] | SMILES | IC50 (HEK293) | selectivity ratio [3] | IC50 (RAW264.7) | selectivity ratio [4]
– | 14.1 µM | – | – | – | COc1cc(NC(=O)c2ccc(Cl)c([N+](=O)[O-])c2)ccc1NS(=O)(=O)C(F)(F)F | > 250 µM | > 18 | > 250 µM | > 18
– | 8.39 µM | – | – | – | CCS(=O)(=O)Nc1ccc(NC(=O)c2ccc(Cl)c([N+](=O)[O-])c2)cc1F | 83.7 µM | 10 | 198 µM | 24
– | 19.1 µM | – | – | – | CCS(=O)(=O)Nc1ccc(NC(=O)c2ccc(Cl)cc2)cc1Cl | > 250 µM | > 13 | > 250 µM | > 13
– | 2.1 µM | Dose-dependent effect | Dose-dependent effect | 0.998 | N#Cc1ccc(C(=O)Nc2ccc(NS(=O)(=O)C(F)(F)F)c(F)c2)cc1 | > 250 µM | > 119 | > 250 µM | > 119
– | 7.57 µM | – | – | – | Cc1cc(NC(=O)c2ccc(Cl)c([N+](=O)[O-])c2)ccc1NS(C)(=O)=O | 73.1 µM | 10 | 108 µM | 14
– | 1.73 µM | – | – | – | CCS(=O)(=O)Nc1ccc(NC(=O)c2cc(C(F)(F)F)cc(C(F)(F)F)c2)cc1Cl | 32.2 µM | 19 | 64.1 µM | 37
– | 2.93 µM | Dose-dependent effect | Dose-dependent effect | 1.957 | Cc1cc(NC(=O)c2cc(C(F)(F)F)cc(C(F)(F)F)c2)ccc1NS(C)(=O)=O | 163 µM | 56 | > 250 µM | > 85
– | 2.21 µM | – | – | – | CCS(=O)(=O)Nc1ccc(NC(=O)c2ccc(Cl)c([N+](=O)[O-])c2)cc1Cl | 63.8 µM | 29 | 125 µM | 57
– | 23.7 µM | – | – | – | CS(=O)(=O)Nc1ccc(NC(=O)c2cc(C(F)(F)F)cc(C(F)(F)F)c2)cc1F | > 250 µM | > 11 | 125 µM | 5
– | 33.9 µM | – | – | – | CCS(=O)(=O)Nc1ccc(NC(=O)c2cccc(C(F)(F)F)c2)cc1F | 94.8 µM | 3 | 119 µM | 4
– | 16.8 µM | – | – | – | O=C(Nc1ccc(NS(=O)(=O)C(F)(F)F)c(F)c1)c1ccc(Cl)c([N+](=O)[O-])c1 | 194 µM | 12 | 188 µM | 11
